Laboratory results from ChEMBL document CHEMBL4811252, “Identification of novel 1,3-diaryl-1,2,4-triazole-capped histone deacetylase 6 inhibitors with potential anti-gastric cancer activity” (Eur J Med Chem, 2021).
Activity calls are given as the source filed them. No cut-off for these calls is given here.

Tests used:
[1] = Acute toxicity in C57BL/6 mouse assessed as kidney tissue damage at 2 g/kg, po administered via gavage measured up to 14 days by HE staining based assay; type: organism-based; conditions: in vivo, 2000 mg/kg, 336 h, time <=14 day
Outline: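 Mice aged 8-10 weeks, 20 females and 20 males, split into two groups: vehicle control (0.5% CMC-Na) or a single oral gavage dose of 2000 mg/kg. Animals were fed and observed normally for 14 days, recording body weight, mortality and behaviour. Heart, liver, spleen, lung and kidney sections were then fixed, embedded and H&E stained.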

MGC-803 [2] = assay: Induction of apoptosis in human MGC803 cells assessed as downregulation of Bcl2 expression after 48 hrs by Western blotting analysis; type: functional, cell-based; conditions: dose 2-8 µM
Outline: (§1)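 MGC803 cells treated for 48 h, then lysed (0.1% SDS, 150 mM NaCl, 25 mM Tris-HCl, 1% deoxycholate, 1% NP-40, 1% PMSF). Protein quantified by BCA and resolved on 8–10% SDS-PAGE onto PVDF. Blocked in 5% milk, primary antibodies overnight at 4 °C, HRP secondary, ECL. GAPDH, total α-tubulin and H3 as references. Mean ± SD of three experiments.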

Histone deacetylase 1 = Histone deacetylase 1 (Homo sapiens, UniProt Q13547); assay: Inhibition of recombinant human HDAC1 using Z-(Ac)-Lys-AMC as substrate incubated for 40 mins by fluorescence based assay
Chain of Histone deacetylase 1 (Q13547 whole entry): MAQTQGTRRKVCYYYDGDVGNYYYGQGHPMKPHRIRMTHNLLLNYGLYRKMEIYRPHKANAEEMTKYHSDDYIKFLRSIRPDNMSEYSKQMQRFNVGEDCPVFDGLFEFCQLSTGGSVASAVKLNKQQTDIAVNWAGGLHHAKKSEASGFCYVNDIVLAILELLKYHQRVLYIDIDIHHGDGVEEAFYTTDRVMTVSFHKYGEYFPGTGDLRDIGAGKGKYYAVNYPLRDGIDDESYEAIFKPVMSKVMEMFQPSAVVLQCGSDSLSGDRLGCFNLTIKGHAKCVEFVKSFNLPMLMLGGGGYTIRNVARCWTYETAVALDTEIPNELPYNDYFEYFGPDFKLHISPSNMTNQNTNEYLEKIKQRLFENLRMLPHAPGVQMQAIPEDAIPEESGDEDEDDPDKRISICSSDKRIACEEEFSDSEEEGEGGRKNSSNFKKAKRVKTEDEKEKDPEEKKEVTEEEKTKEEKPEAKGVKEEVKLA

MGC-803 [3] = assay: Induction of apoptosis in human MGC803 cells assessed as necrotic cells at 4 uM measured after 48 hrs by Annexin-V FITC/PI staining based flow cytometry (reference value: 4.74%); type: functional
MGC-803 [4] = assay: Antiproliferative activity against human MGC803 cells incubated for 72 hrs by MTT assay; type: functional, cell-based; conditions: MGC-803, 72 h
MGC-803 [5] = assay: Induction of apoptosis in human MGC803 cells assessed as viable cells at 4 uM measured after 48 hrs by Annexin-V FITC/PI staining based flow cytometry (reference value: 92.33%); type: functional; conditions: read-out: Activity
[6] = molecular target: T1, Protein deacetylase HDAC6 (Homo sapiens, UniProt Q9UBN7); assay: Inhibition of recombinant full length human HDAC6 expressed in baculovirus infected Sf9 cells using Z-(Ac)-Lys-AMC as substrate incubated for 40 mins by fluorescence based assay
T1 sequence (Q9UBN7 whole entry): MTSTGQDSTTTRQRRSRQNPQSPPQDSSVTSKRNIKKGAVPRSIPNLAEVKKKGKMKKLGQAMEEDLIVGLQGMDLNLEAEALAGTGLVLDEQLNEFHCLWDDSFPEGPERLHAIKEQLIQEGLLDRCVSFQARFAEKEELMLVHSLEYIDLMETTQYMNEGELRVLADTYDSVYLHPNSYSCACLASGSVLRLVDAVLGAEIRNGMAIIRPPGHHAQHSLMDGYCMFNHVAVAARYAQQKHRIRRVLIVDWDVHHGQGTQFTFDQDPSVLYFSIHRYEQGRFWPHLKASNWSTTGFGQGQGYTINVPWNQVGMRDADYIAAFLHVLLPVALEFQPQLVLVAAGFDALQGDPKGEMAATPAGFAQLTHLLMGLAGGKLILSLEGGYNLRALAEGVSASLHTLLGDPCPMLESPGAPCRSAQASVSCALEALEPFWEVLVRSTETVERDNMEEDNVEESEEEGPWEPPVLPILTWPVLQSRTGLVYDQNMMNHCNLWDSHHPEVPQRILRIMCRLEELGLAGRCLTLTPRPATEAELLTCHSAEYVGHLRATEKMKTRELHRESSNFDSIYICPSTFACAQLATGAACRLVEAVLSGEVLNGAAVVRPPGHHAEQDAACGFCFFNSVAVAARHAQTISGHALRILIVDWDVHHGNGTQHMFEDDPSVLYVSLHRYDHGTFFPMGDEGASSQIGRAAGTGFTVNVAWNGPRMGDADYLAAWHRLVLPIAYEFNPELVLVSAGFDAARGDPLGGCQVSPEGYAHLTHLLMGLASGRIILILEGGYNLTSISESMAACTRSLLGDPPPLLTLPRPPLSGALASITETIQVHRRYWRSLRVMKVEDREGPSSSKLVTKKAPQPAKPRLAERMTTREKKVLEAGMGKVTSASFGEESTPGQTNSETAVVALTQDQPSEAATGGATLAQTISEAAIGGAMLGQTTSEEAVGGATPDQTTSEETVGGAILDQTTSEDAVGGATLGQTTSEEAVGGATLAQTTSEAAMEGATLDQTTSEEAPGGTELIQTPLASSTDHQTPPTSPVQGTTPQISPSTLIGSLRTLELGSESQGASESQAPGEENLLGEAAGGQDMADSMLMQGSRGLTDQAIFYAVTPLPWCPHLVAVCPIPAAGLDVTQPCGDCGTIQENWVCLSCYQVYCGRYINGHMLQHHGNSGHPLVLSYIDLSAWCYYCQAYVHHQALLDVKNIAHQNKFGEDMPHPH

MGC-803 [7] = assay: Induction of apoptosis in human MGC803 cells assessed as increase in PARP expression after 48 hrs by Western blotting analysis; type: functional, cell-based; conditions: dose 2-8 µM; outline: as §1
MGC-803 [8] = assay: Inhibition of cell invasion in human MGC803 cells after 72 hrs by transwell assay; type: functional, cell-based; conditions: dose 2-8 µM
Outline: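 Matrigel-coated transwell: cells in upper chamber with 1% FBS medium, 20% FBS medium below, compound added, 72 h. Cells fixed in 4% paraformaldehyde, DAPI-stained, then imaged and analyzed by high-content analysis. Mean ± SD of three experiments versus DMSO.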

MGC-803 [9] = assay: Induction of apoptosis in human MGC803 cells assessed as early apoptotic cells at 8 uM measured after 48 hrs by Annexin-V FITC/PI staining based flow cytometry (reference value: 0.19%); type: functional
[10] = molecular target: T2, Protein deacetylase HDAC6 (Homo sapiens) (UniProt Q9UBN7); conditions: Sf9, dose 100.0 nM, time 40.0 min
T2 sequence (whole entry): T1 sequence (Q9UBN7 whole entry)

MGC-803 [11] = assay: Induction of apoptosis in human MGC803 cells assessed as necrotic cells at 8 uM measured after 48 hrs by Annexin-V FITC/PI staining based flow cytometry (reference value: 4.74%); type: functional
MGC-803 [12] = assay: Antiproliferative activity against human MGC803 cells at 2 to 8 uM after 72 hrs by EdU staining based assay; type: functional, cell-based; conditions: dose 2-8 µM
Outline: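 MGC803 cells exposed to 0, 2, 4 or 8 µM for 72 h in 24-well plates, then EdU staining per kit instructions. EdU+ cells were imaged by immunofluorescence and quantified. Mean ± SD of three independent experiments; DMSO control.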

MGC-803 [13] = assay: Induction of apoptosis in human MGC803 cells assessed as early apoptotic cells at 4 uM measured after 48 hrs by Annexin-V FITC/PI staining based flow cytometry (reference value: 0.19%); type: functional
Histone deacetylase 3 = Histone deacetylase 3 (Homo sapiens, UniProt O15379); assay: Inhibition of HDAC3 (unknown origin)
Chain of Histone deacetylase 3 (O15379 whole entry): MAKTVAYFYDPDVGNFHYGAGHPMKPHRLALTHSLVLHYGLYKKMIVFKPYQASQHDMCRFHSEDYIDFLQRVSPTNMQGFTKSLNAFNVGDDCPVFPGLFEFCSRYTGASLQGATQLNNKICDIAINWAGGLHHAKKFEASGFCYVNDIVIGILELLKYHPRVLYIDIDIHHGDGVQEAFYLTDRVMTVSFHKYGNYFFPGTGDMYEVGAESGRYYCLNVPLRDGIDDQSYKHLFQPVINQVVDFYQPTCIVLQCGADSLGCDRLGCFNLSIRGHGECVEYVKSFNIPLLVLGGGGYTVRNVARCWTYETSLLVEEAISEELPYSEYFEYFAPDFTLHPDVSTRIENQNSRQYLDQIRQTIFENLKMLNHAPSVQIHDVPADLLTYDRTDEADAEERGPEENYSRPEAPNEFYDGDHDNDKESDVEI

MGC-803 [14] = assay: Induction of apoptosis in human MGC803 cells assessed as late apoptotic cells at 8 uM measured after 48 hrs by Annexin-V FITC/PI staining based flow cytometry (reference value: 2.74%); type: functional
MGC-803 [15] = assay: Induction of apoptosis in human MGC803 cells assessed as increase in caspase-9 expression after 48 hrs by Western blotting analysis; type: functional, cell-based; conditions: dose 2-8 µM; outline: as §1

Cc1ccc(-c2nc(CNc3ccc(C(=O)NO)cc3)n(-c3ccccc3)n2)s1
Activity [1]: Non-Toxic | Activity (MGC-803 [2]): Dose-Dependent Effect | IC50 (Histone deacetylase 1): 3940 nM | Activity (MGC-803 [3]): 2.21% | IC50 (MGC-803 [4]): 8450 nM | viability at 4 µM (MGC-803 [5]): 79.3% | IC50 [6]: 30.6 nM | Activity (MGC-803 [7]): Dose-Dependent Effect | inhibition (MGC-803 [8]): Dose-Dependent Effect | Activity (MGC-803 [9]): 8.76% | inhibition [10]: 79.7% | Activity (MGC-803 [11]): 1.96% | Activity (MGC-803 [12]): Active | Activity (MGC-803 [13]): 2.95% | IC50 (Histone deacetylase 3): 235 nM | Activity (MGC-803 [14]): 45.65% | Activity (MGC-803 [15]): Dose-Dependent Effect
